Converted amounts (≈) assume the structure as drawn.
How the values were obtained:
[1] = system: HEp-2; experiment: Cytotoxicity against human Hep2 cells by MTT assay; assay type: functional, cell-based
[2] = Cytotoxicity against human Doay cells by MTT assay; assay type: functional, cell-based
[3] = system: WiDr; experiment: Cytotoxicity against human WiDr cells by MTT assay; assay type: functional, cell-based
[4] = system: HeLa; experiment: Cytotoxicity against human HeLa cells by MTT assay; assay type: functional, cell-based
[5] = Antiinflammatory activity against FMLP/CB stimulated human neutrophils assessed as inhibition of elastase release relative to control; assay type: functional, cell-based; conditions: Neutrophil
Outline: (§1)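 Neutrophils were supplemented with 100 µM MeO-Suc-Ala-Ala-Pro-Val-p-nitroanilide at 6 × 10^5/mL, equilibrated 2 min at 37 °C, then given compound for 5 min. They were activated with FMLP (100 nM)/CB (0.5 µg/mL), and A405 was followed continuously. The initial rate is expressed relative to the FMLP/CB-activated DMSO control. Mean ± SEM, n = 3.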

[6] = Antiinflammatory activity against FMLP/CB stimulated human neutrophils assessed as inhibition of superoxide anion generation relative to control; assay type: functional, cell-based; conditions: Neutrophil
Outline: (§2)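 Human neutrophils were isolated by dextran sedimentation and Ficoll centrifugation. Cells were given 0.5 mg/mL ferricytochrome c and 1 mM Ca2+, equilibrated 2 min at 37 °C, then treated with compound for 5 min. CB (1 µg/mL) was added 3 min before 100 nM FMLP for 10 min. Superoxide was measured as SOD-inhibitable ferricytochrome c reduction. Mean ± SEM, n = 3.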

[7] = Antiinflammatory activity against FMLP/CB stimulated human neutrophils assessed as inhibition of elastase release at 10 ug/mL relative to control; assay type: functional; conditions: Neutrophil; outline: as §1
[8] = Antiinflammatory activity against FMLP/CB stimulated human neutrophils assessed as inhibition of superoxide anion generation at 10 ug/mL relative to control; assay type: functional; conditions: Neutrophil; outline: as §2

Row | Compound | IC50 [1] [µg/mL] | IC50 [2] [µg/mL] | IC50 [3] [µg/mL] | IC50 [4] [µg/mL] | IC50 [5] [µg/mL] | IC50 [6] [µg/mL] | inhibition at 10 µg/mL [7] [%] | inhibition at 10 µg/mL [8] [%]
1 | C=C1C[C@H](OC(C)=O)[C@H](OC(C)=O)[C@]2(C)[C@@H](OC(C)=O)CC/C(C)=C\[C@@H]3OC(=O)[C@H](C)[C@@]3(O)[C@@H](OC(C)=O)[C@@H]12 (relative stereo) [FRAJUNOLIDE E] | > 20 | > 20 | > 20 | > 20 | 27.4 (≈ 49.8 µM) | 17.5 (≈ 31.8 µM) | – | –
2 | C=C1C[C@H](OC(C)=O)[C@H](OC(C)=O)[C@]2(C)[C@@H](OC(C)=O)C[C@@]3(O)O[C@]4([C@@H](C)C(=O)O[C@H]4[C@@H](Cl)C3=C)[C@@H](OC(C)=O)[C@@H]12 (relative stereo) [FRAJUNOLIDE F] | > 20 | > 20 | > 20 | > 20 | – | – | 10.4 | 7.4
3 | C=C1/C=C\[C@H](OC(=O)COC(=O)CC(C)C)[C@@]2(C)[C@@H](OC(C)=O)CC[C@]3(CO3)[C@@H]2[C@H](OC(C)=O)[C@]2(O)[C@@H](C)C(=O)O[C@H]2[C@H]1Cl (relative stereo) [FRAJUNOLIDE G] | > 20 | > 20 | > 20 | > 20 | – | – | 8.3 | -7.5
4 | C=C1C[C@H](OC(C)=O)[C@H](OC(C)=O)[C@]2(C)[C@@H](OC(C)=O)/C=C/C(=C)[C@H](Cl)[C@@H]3OC(=O)[C@H](C)[C@@]3(O)[C@@H](OC(C)=O)[C@@H]12 (relative stereo) [FRAJUNOLIDE H] | > 20 | > 20 | > 20 | > 20 | – | – | 0.1 | -1.9
5 | C=C1/C=C/[C@H](OC(C)=O)[C@@]2(C)[C@@H](OC(C)=O)[C@@H](OC(C)=O)C[C@]3(CO3)[C@@H]2[C@H](OC(C)=O)[C@]2(O)[C@@H](C)C(=O)O[C@H]2[C@H]1Cl (relative stereo) [FRAJUNOLIDE I] | > 20 | > 20 | > 20 | > 20 | – | – | 18.2 | -10.3
6 | C=C1[C@@H]2[C@H](OC(C)=O)[C@@]3(O)[C@H](/C=C(/C)CC[C@H](OC(C)=O)[C@@]2(C)[C@@H](OC(C)=O)C[C@H]1OC(=O)CC)OC(=O)[C@@H]3C (relative stereo) [FRAJUNOLIDE J] | > 20 | > 20 | > 20 | > 20 | – | – | 19.9 | 20.1
7 | C=C1CC[C@H](OC(C)=O)[C@]2(C)[C@@H](OC(=O)COC(=O)CC(C)C)/C=C\C(=C)[C@H](Cl)[C@@H]3OC(=O)[C@H](C)[C@@]3(O)[C@@H](OC(C)=O)[C@@H]12 (relative stereo) [FRAJUNOLIDE K] | > 20 | > 20 | > 20 | > 20 | – | – | 8 | 2.4
8 | CC[C@@]1(O)C(=O)OCc2c1cc1n(c2=O)Cc2cc3ccccc3nc2-1 [CAMPTOTHECIN] | 0.02 (≈ 0.0574 µM) | 0.08 (≈ 0.23 µM) | 0.07 (≈ 0.201 µM) | 0.19 (≈ 0.545 µM) | – | – | – | –
9 | O=c1c(-c2ccc(O)cc2)coc2cc(O)cc(O)c12 [GENISTEIN] | – | – | – | – | – | – | 51.6 | 65

From ChEMBL document CHEMBL1156664, “Frajunolides E-K, briarane diterpenes from Junceella fragilis” (J Nat Prod, 2008)
